# Laboratory results published in ChEMBL document CHEMBL1153547, “Rifampin inhibits prostaglandin E2 production and arachidonic acid release in human alveolar epithelial cells” (Antimicrob Agents Chemother, 2007).
# Active and inactive are the calls of the source. The rule behind the calls is not given here.
# How the values were obtained:
# [1] = Drug level in serum at 600 mg; assay type: ADME, cell-free
# A549 [2] = assay: Immunomodulatory effect in human A549 cells assessed as reduction in IL-1-beta-induced PGE2 formation at 100 ug/ml after 48 hrs by enzyme immunoassay; assay type: functional, cell-based
# Procedure, shortened: (§1)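 A549 cells seeded at 1.5 x 10^5/well and grown 24 h, then held overnight in serum- and antibiotic-free medium. Cells exposed to IL-1ß (1 ng/ml) with or without rifampin (10 to 100 µg/ml) in fresh medium for 48 h, with DMSO vehicle at most 0.1%. Cleared supernatants stored at –70°C. PGE2 measured by enzyme immunoassay, triplicate wells.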
# A549 [3] = assay: Immunomodulatory effect in human A549 cells assessed as reduction in IL-1-beta-induced PGE2 formation at 50 ug/ml after 48 hrs by enzyme immunoassay; assay type: functional; design: scale not given: the % may be the effect or the level left; procedure, shortened: as §1
# A549 [4] = assay: Immunomodulatory effect in human A549 cells assessed as reduction in IL-1-beta-induced PGE2 formation at 25 ug/ml after 48 hrs by enzyme immunoassay; assay type: functional; design: scale not given: the % may be the effect or the level left; procedure, shortened: as §1
# A549 [5] = assay: Cytotoxicity against human A549 cells assessed as cell viability by neutral red uptake assay; assay type: cell-based
# Procedure, shortened: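 A549 cells in 96-well plates, after treatment, given neutral red at 0.05% final in fresh medium for 1 h. Cells washed with cold PBS containing Ca2+ and Mg2+, then dye extracted with Sorenson's citrate buffer-ethanol. Absorbance read at 540 nm. Viability taken as the absorbance ratio of treated to untreated cells.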
# A549 [6] = assay: Immunomodulatory effect in human A549 cells assessed as reduction in IL-1-beta-induced [3H]arachidonic acid release measured after 4 hrs of IL1-beta challenge by liquid scintillation counting; assay type: functional, cell-based
# Procedure, shortened: (§2)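 A549 cells (2 x 10^6 per 3-cm plate), grown 24 h, labeled 4 h with [3H]AA at 0.5 µCi/ml in serum-free medium, then washed five times. Incubated in serum-free medium with 1 mg/ml BSA plus IL-1ß (1 ng/ml) ± rifampin, or rifampin alone, or medium alone, for 4 h unless another time is stated. Supernatant counted by liquid scintillation. Release given as % of incorporated label. Inhibition = 100 x [(IL-1ß – medium) – (IL-1ß+rif – rif alone)]/(IL-1ß – medium).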
# A549 [7] = assay: Immunomodulatory effect in human A549 cells assessed as reduction in spontaneous release of [3H]arachidonic acid by liquid scintillation counting; assay type: functional, cell-based
# Procedure, shortened: (§3)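 A549 cells prelabeled 4 h with [3H]AA at 0.5 µCi/ml, washed, then kept in serum-free medium with 1 mg/ml BSA, alone or with rifampin, with sampling at set times. Supernatant radioactivity counted by liquid scintillation and given as % of incorporated label. Incorporation estimated by subtracting supernatant counts after labeling from the radioactivity added. Two independent experiments, n = 5 per group.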
# A549 [8] = assay: Immunomodulatory effect in human A549 cells assessed as reduction in IL-1-beta-induced [3H]arachidonic acid release at 10 to 100 ug/ml measured after 4 hrs of IL1-beta challenge by liquid scintillation counting; assay type: functional, cell-based; procedure, shortened: as §2
# A549 [9] = assay: Immunomodulatory effect in human A549 cells assessed as reduction in IL-1-beta-induced [3H]arachidonic acid release at 50 ug/ml measured after 2 hrs of IL1-beta challenge by liquid scintillation counting; assay type: functional; design: scale not given: the % may be the effect or the level left; procedure, shortened: as §2
# A549 [10] = assay: Immunomodulatory effect in human A549 cells assessed as reduction in IL-1-beta-induced [3H]arachidonic acid release at 50 ug/ml measured after 6 hrs of IL1-beta challenge by liquid scintillation counting; assay type: functional; design: scale not given: the % may be the effect or the level left; procedure, shortened: as §2
# A549 [11] = assay: Immunomodulatory effect in human A549 cells assessed as reduction in IL-1-beta-induced [3H]arachidonic acid release at 50 ug/ml measured after 19 hrs of IL1-beta challenge by liquid scintillation counting; assay type: functional; design: scale not given: the % may be the effect or the level left; procedure, shortened: as §2
# A549 [12] = assay: Immunomodulatory effect in human A549 cells assessed as reduction in basal release of [3H]arachidonic acid at 50 ug/ml up to 2 hrs by liquid scintillation counting; assay type: functional; design: scale not given: the % may be the effect or the level left; procedure, shortened: as §3
# A549 [13] = assay: Immunomodulatory effect in human A549 cells assessed as reduction in basal release of [3H]arachidonic acid at 50 ug/ml up to 19 hrs by liquid scintillation counting; assay type: functional; design: scale not given: the % may be the effect or the level left; procedure, shortened: as §3
# A549 [14] = assay: Immunomodulatory effect in human A549 cells assessed as inhibition of Ca2+ ionophore A23187 stimulated-[3H]arachidonic acid release measured after 45 mins of A23187 challenge by liquid scintillation counting; assay type: functional, cell-based
# A549 [15] = assay: Immunomodulatory effect in human A549 cells assessed as inhibition of Ca2+ ionophore A23187 stimulated-[3H]arachidonic acid release measured after 2 hrs of A23187 challenge by liquid scintillation counting; assay type: functional
# A549 [16] = assay: Immunomodulatory effect in human A549 cells assessed as inhibition of Ca2+ ionophore A23187 stimulated-[3H]arachidonic acid release measured after 4 hrs of A23187 challenge by liquid scintillation counting; assay type: functional
# A549 [17] = assay: Inhibition of IL-1-beta-induced COX2 expression in human A549 cells at 50 ug/ml measured after 24 hrs of IL1-beta challenge by Western blot analysis; assay type: functional, cell-based
# Procedure, shortened: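 A549 cells (2 x 10^6 per 3-cm dish) grown 24 h, then 24 h in serum- and antibiotic-free medium. Treated with IL-1ß (1 ng/ml) ± rifampin (50 µg/ml) for 24 h, then lysed in SDS buffer and denatured at 95°C. Blocked in 5% milk/TBST, then rabbit anti-COX-2 (1:1,000) overnight at 4°C. HRP secondary used and detected by ECL, with β-actin as comparator and densitometry.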
compound,measurement,setting,value
CO[C@H]1/C=C/O[C@@]2(C)Oc3c(C)c(O)c4c(O)c(c(/C=N/N5CCN(C)CC5)c(O)c4c3C2=O)NC(=O)/C(C)=C\C=C\[C@H](C)[C@H](O)[C@@H](C)[C@@H](O)[C@@H](C)[C@H](OC(C)=O)[C@@H]1C [RIFAMPIN],Drug uptake,[1],10 µg/mL
same,Activity,A549 [2],Dose-dependent effect
same,Activity,A549 [3],59%
same,Activity,A549 [4],45%
same,Activity,A549 [5],Non-toxic
same,Activity,A549 [6],Dose-dependent effect
same,Activity,A549 [7],Dose-dependent effect
same,Activity,A549 [8],Active
same,Activity,A549 [9],53%
same,Activity,A549 [10],79%
same,Activity,A549 [11],95%
same,Activity,A549 [12],47%
same,Activity,A549 [13],34%
same,inhibition,A549 [14],inactive
same,inhibition (INH),A549 [15],5.5%
same,inhibition (INH),A549 [16],8.3%
same,inhibition,A549 [17],inactive
